In PubChem BioAssay:
Calls of active or inactive are those of the source.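 The calls were made as follows, unless noted: active = inhibition above 20% together with a positive visual image hit; inconclusive = visual image hit but inhibition not above 20%; inactive = no visual image hit.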

Tests used:
[1] = inhibitors of TNFa-induced NFkB p65 translocation, primary screen, imaging, HUVEC, MLSMR starter and 10KST1 sets (AID 438); conditions: HUVEC TNFa-induced p65 nuclear translocation; cell count: measured here: nuclei count (cytotoxicity indicator), at 2.08 µM; inhibition: at 2 µM, stronger effect = higher value, 0% TNFa-plus-vehicle, 100% no-TNFa wells;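 also: compound added about 3h40 before a 20 min TNFalpha stimulation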;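 as to inhibition: signal is the nuclear over cytoplasmic p65 intensity ratio per well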
[2] = inhibitors of E-selectin induction by TNFa, primary screen, imaging, HUVEC, immunofluorescence, MLSMR starter and 10KST1 sets (AID 487;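 active = visually confirmed hit in the image check and inhibition above 20%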;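 as to inhibition: signal is fraction of cell area covered by stained E-selectin grains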;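 as to nuclei count: 100% = median nuclei count of all wells on the same plate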); conditions: HUVEC TNFalpha-induced E-selectin immunofluorescence imaging, at 2 µM; inhibition: stronger effect = higher value; nuclei count: measured here: cell number, toxicity
[3] = DUSP6 inhibitors restoring Erk phosphorylation by chemical complementation, primary imaging in DUSP6-transfected HeLa (AID 609;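 active = compounds giving at least 50% inhibition in the cell-based MKP-3 phosphatase rescue imaging test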;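 as to inhibition: phospho-Erk level distribution per well compared with pooled transfected vehicle control wells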); conditions: HeLa MKP-3 transfected, phospho-Erk imaging KS statistic, at 10 µM, cells stimulated with TPA for 15 min
[4] = molecular target: Dual specificity protein phosphatase 6 (Homo sapiens) (UniProt Q16828); assay: as above; conditions: HeLa MKP-3 transfected, phospho-Erk imaging KS statistic; at 10 µM; stronger effect = higher value; cells stimulated with TPA for 15 min
[5] = molecular target: Voltage-gated potassium channel subunit beta-2 (Rattus norvegicus) (UniProt P62483); assay: KvBeta enzyme negative modulators, primary screen, biochemical, NADPH fluorescence (AID 622;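 active = fluorescence slope higher than the sample average by over 3 SD, cut at about -0.22 in these data, passing the limit was not always enough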;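 also: slope of raw intensity against log time taken from 70 to 1610 s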); conditions: recombinant KvBeta, 4-cyanobenzaldehyde reduction, at 10 µM, stronger effect = higher value
[6] = molecular target: Voltage-gated potassium channel subunit beta-2 (Rattus norvegicus) (UniProt P62483); assay: KvBeta positive modulators, primary screen, biochemical, NADPH fluorescence (AID 623;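 active = NADPH fluorescence slope more negative than the mean of all samples by about 3 SD, 99.7% confidence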;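 also: fluorescence intensity change per second fitted from 20 to 320 s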); conditions: Recombinant KvBeta, NADPH fluorescence decrease slope, 10 min; at 10 µM; stronger effect = lower value
[7] = molecular target: Alpha-2C adrenergic receptor (Homo sapiens) (UniProt P18825); assay: modulators of alpha2C/GIRK thallium flux, primary screen, cell-based, HEK293 alpha2C/GIRK1/2 (AID 624;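 active = fluorescence slope after compound addition differing from the mean of all screened samples at 99.7% confidence, in either direction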;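 also: slope of fluorescence ratio to pre-addition baseline per second over 15 to 24 s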); conditions: thallium flux BTC fluorescence, at 10 µM, actives lie on both sides
[8] = inhibitors of larval lipid processing in zebrafish, primary screen, whole organism, PED6 fluorescence, gall bladder and intestine (AID 686;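 active = a full or partial loss of lipid-probe fluorescence in the fish gall bladder, intestine or both, judged by eye; inactive = no fluorescence loss, or compound toxic to the fish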;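 also: larvae 5 to 7 days old with five fish per well; signal comes from phospholipase A2 cleavage of quenched PED6 carried via bile; overnight exposure to compound and PED6 before scoring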); conditions: Zebrafish larvae PED6 lipid processing, fluorescence scoring; screened at 20 µM (by protocol)
Procedure, shortened: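 System: live zebrafish larvae aged 5-7 days, whole organism; measure: graded gall bladder and intestinal fluorescence inhibition per well; incubation: overnight exposure; reagent: ingested quenched lipid PED6 at 100 nM; signal: By-eye fluorescence microscopy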

[9] = inhibitors of Chlamydomonas gravitaxis, primary screen, whole organism, Chlamydomonas reinhardtii, WT vs cilia-less mutant, absorbance, 96-well (AID 463189;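 active = inhibition at or above 50% relative to wild type and mutant plate controls; inactive = inhibition below 50%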;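 also: 0% = wild type cc124 cells in DMSO and 100% = ciliumless bld1 mutant cells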); conditions: OD600 absorbance, 2 days, at 10 µM, stronger effect = higher value
[10] = measured here: cell density z-score
[11] = measured here: nuclear c-Myc green intensity z-score
[12] = measured here: nuclear pErk red intensity z-score, stronger effect = higher value

Dual specificity protein phosphatase 6 (Homo sapiens), sequence (Q16828 whole entry, looked up): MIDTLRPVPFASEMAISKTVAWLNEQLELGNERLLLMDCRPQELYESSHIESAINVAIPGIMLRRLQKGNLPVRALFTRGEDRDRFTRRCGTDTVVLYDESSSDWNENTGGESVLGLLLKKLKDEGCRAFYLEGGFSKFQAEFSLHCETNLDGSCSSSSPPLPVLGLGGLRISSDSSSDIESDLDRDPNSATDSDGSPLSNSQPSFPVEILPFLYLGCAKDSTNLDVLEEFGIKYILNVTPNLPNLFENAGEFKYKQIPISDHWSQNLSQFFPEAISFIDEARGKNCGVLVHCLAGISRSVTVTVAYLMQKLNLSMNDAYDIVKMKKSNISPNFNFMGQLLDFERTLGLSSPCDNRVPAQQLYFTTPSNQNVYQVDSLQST
Voltage-gated potassium channel subunit beta-2 (Rattus norvegicus), sequence (P62483 whole entry, looked up): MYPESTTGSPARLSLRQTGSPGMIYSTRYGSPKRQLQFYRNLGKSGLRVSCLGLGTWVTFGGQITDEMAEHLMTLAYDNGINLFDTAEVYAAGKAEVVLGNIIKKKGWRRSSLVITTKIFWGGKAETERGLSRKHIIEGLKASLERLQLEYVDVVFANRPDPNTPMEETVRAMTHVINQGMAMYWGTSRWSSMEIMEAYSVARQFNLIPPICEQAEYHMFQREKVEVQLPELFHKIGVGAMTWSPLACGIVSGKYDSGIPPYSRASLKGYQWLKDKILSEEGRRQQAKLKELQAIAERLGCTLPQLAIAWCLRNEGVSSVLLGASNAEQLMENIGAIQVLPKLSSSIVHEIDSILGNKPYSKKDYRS
Alpha-2C adrenergic receptor (Homo sapiens), sequence (P18825 whole entry, looked up): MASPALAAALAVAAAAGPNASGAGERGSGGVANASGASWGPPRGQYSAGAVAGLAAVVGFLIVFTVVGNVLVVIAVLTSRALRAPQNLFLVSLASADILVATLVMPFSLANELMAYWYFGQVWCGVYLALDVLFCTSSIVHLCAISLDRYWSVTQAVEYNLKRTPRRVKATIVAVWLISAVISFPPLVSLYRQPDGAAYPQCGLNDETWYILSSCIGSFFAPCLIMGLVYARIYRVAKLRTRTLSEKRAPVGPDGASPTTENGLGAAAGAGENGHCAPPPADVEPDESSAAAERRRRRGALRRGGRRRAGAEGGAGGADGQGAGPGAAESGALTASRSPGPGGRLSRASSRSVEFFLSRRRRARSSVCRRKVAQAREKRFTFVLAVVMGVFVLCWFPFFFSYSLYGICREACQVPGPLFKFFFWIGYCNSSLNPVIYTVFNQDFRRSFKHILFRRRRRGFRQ

Structure (SMILES) | cell count [1] | inhibition [1] | inhibition [2] | nuclei count [2] [%] | z-score [3, 10] | z-score [3, 11] | z-score [3, 12] | inhibition [4] | fluorescence slope [5] | NADPH fluorescence slope [6] | slope [7] | outcome [8] | inhibition [9]
Cc1nc(NCc2ccccc2)c(C(N)=O)c2c1COC(C)(C)C2 | 643 | -5.8% (inactive) | -17.6% (inactive) | 192 | 0.783 | 0.565 | -0.208 | 9.39% (inactive) | -0.512 (inactive) | -7.6e-05 (inactive) | 0.00486 (inactive) | inactive | -5.71% (inactive)
COC(=O)c1ccc(CSc2ncnc3c2sc2nc(N4CCOCC4)c4c(c23)CCCC4)o1 | 565 | -11.6% (inactive) | 7.4% (inactive) | 164 | 0.509 | -1.97 | -0.0919 | 1.48% (inactive) | -0.237 (inactive) | -1e-05 (inactive) | 0.00899 (inactive) | inactive | -7.35% (inactive)
Cc1nc(Nc2ncc3c(n2)CCCC3=O)nc2ccccc12 | 372 | 3.8% (inactive) | 26.2% (inactive) | 122 | 0.317 | -0.989 | 1.03 | 9.42% (inactive) | -0.403 (inactive) | -0.000152 (inactive) | 0.00649 (inactive) | inactive | 22.8% (inactive)
COc1ccccc1N(Cc1cc2cccc(C)c2[nH]c1=O)C(=O)C(C)C | 355 | -9.7% (inactive) | -118% (inactive) | 171 | 1.34 | -1.06 | -1.74 | 43.8% (inactive) | -0.449 (inactive) | -0.000154 (inactive) | 0.00657 (inactive) |  | 28.4% (inactive)
CC(C)OC(=O)C(C#N)c1nc2ccccc2nc1N1CCCC1 (configuration not stated) | 485 | -22.5% (inactive) | -48.2% (inactive) | 129 | 2.22 | -1.34 | -1.3 | 22.7% (inactive) | -0.543 (inactive) | -1.4e-05 (inactive) | 0.00397 (inactive) | inactive | 5.71% (inactive)
Cc1ccc2cc(CN(C(=O)c3ccco3)c3ccccc3C)c(=O)[nH]c2c1 | 334 | 8.3% (inactive) | -73.2% (inactive) | 116 | 1.77 | -1.81 | -0.15 | 17.5% (inactive) | -0.477 (inactive) | 1.8e-05 (inactive) | 0.00844 (inactive) |  | 32.2% (inactive)
COC(=O)c1ccccc1NC=C1C(=O)OC2(CCCCC2)OC1=O | 343 | -9% (inactive) | 27.4% (inactive) | 86.4 | -1.26 | -1.2 | -0.313 | 1.42% (inactive) | -0.443 (inactive) | -1.9e-05 (inactive) | 0.00691 (inactive) | inactive | 46.5% (inactive)
COc1ccc(/C(O)=C2/C(=O)C(=O)N(CCCN(C)C)C2c2cccc(Cl)c2)cc1OC (configuration not stated) | 382 | -1.1% (inactive) | -135% (inactive) | 155 | -1.5 | 0.328 | 0.495 | 3.66% (inactive) | -0.393 (inactive) | -5.4e-05 (inactive) | 0.00697 (inactive) | inactive | 0.268% (inactive)
CC(C)(C)c1ccc(C(=O)C=[N+]=[N-])cc1 | 519 | -4.7% (inactive) | -112% (inactive) | 60.8 | -1.12 | -0.668 | -0.2 | 3.97% (inactive) | -0.524 (inactive) | -6.4e-05 (inactive) | 0.00701 (inactive) | inactive | 2.22% (inactive)
COc1ccc(C(=O)Nc2nc(N)n(-c3ccccc3)n2)cc1OC | 328 | 11.6% (inactive) | 8.6% (inactive) | 154 | -1.01 | 1.47 | 0.0402 | -1.75% (inactive) | -0.426 (inactive) | -0.000152 (inactive) | 0.00543 (inactive) |  | 12.5% (inactive)
